# Activity calls are given as the source filed them. No cut-off for these calls is given here.
# What was measured:
# [1] = Cytotoxicity against human Rh30 cells assessed as cell viability by MTT assay; type: functional, cell-based; details: SJRH30
# Procedure, shortened: (§1)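 RD2, RH30 and U2OS sarcoma cells were seeded at 3000 cells/well and incubated 24 h at 37 °C. Compounds were then added in triplicate at 0.1–10 or 0.1–20 μM in the presence of 10% FBS, from 20 mM DMSO stocks. IC50 was obtained by curve fitting.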
# [2] = Cytotoxicity against human RD2 cells assessed as cell viability by MTT assay; type: functional, cell-based; procedure, shortened: as §1
# [3] = biological target: Signal transducer and activator of transcription 3 (Homo sapiens) (UniProt P40763); assay: Inhibition of IL6-induced STAT3 Y705 phosphorylation in human MCF7 cells at 0.5 to 2.5 uM incubated for 5 hrs prior to IL6 induction measured after 30 mins by Western blot analysis; type: cell-based
# Chain of Signal transducer and activator of transcription 3 (Homo sapiens) (P40763 whole entry): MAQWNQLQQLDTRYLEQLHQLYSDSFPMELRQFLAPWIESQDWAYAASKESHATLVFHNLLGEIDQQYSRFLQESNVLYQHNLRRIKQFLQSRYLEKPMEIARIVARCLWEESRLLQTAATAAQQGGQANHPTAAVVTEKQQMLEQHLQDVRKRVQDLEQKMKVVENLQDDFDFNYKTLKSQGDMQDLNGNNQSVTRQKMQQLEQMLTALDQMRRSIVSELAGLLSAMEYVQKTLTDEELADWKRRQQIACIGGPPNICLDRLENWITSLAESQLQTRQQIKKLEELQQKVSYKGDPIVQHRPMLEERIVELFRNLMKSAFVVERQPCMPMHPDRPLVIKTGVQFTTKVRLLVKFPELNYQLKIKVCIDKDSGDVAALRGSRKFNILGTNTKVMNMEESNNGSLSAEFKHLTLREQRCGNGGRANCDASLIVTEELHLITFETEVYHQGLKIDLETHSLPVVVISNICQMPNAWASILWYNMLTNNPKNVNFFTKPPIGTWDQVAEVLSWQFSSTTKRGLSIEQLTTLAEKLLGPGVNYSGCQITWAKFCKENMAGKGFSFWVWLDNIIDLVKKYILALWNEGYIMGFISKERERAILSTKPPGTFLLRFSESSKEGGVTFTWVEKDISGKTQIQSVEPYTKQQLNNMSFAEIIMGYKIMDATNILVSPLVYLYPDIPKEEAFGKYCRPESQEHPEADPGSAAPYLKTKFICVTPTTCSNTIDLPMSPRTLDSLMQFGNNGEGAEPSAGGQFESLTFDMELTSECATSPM
# Procedure, shortened: (§2)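 MCF-7 cells, which lack persistent P-STAT3, were allowed to adhere overnight and then serum-starved overnight. They were left untreated or pretreated with compound or DMSO for 5 h, then stimulated with IL-6 at 25 ng/mL. Cells were harvested 30 min later and probed for P-STAT3 (Tyr705) and STAT3 by Western blot using RIPA lysates and ECL.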
# U2OS = assay: Cytotoxicity against human U2OS cells assessed as cell viability by MTT assay; type: functional, cell-based; procedure, shortened: as §1
# SJRH30 [4] = assay: Effect on total STAT3 expression in human Rh30 cells at 0.5 to 2.5 uM after 16 hrs by Western blot analysis; type: functional, cell-based
# Procedure, shortened: (§3)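 RH30 cells at 60–80% confluence in 10% FBS were treated with compound or DMSO for 16 h. Whole-cell extracts were made in cold RIPA buffer with protease and phosphatase inhibitor cocktails. Extracts were run on SDS-PAGE and transferred to PVDF. Blots were probed for P-STAT3 (Tyr705) and total STAT3 with primary antibody 1:1,000 and HRP secondary 1:10000, then detected by ECL.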
# [5] = biological target: Signal transducer and activator of transcription 3 (Homo sapiens) (UniProt P40763); assay: Inhibition of constitutive STAT3 Y705 phosphorylation in human Rh30 cells after 16 hrs by Western blot analysis; type: cell-based; procedure, shortened: as §3
# MDA-MB-231 [6] = assay: Antitumor activity against human MDA-MB-231 cells xenografted in Harlan athymic nude mouse assessed as tumor growth inhibition at 5 mg/kg, ip measured for 21 days; type: functional, organism-based; set-up: dose 5 mg/kg
# Procedure, shortened: (§4)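 Female athymic nude mice, 6 weeks old, received 5 × 10^6 MDA-MB-231 cells subcutaneously in the flank. After tumors developed, they were split into two groups of eight tumors each: DMSO vehicle control, or 5 mg/kg IP. The drug was formulated in Cremaphor, DMSO and 5% dextrose. Tumor L and W were measured by caliper every other day. Volume = 0.5236 × L × W2. Treatment lasted 21 days.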
# [7] = biological target: Signal transducer and activator of transcription 3 (Homo sapiens) (UniProt P40763); assay: Inhibition of constitutive STAT3 Y705 phosphorylation in human EW8 cells after 8 hrs by Western blot analysis; type: cell-based
# Procedure, shortened: (§5)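 EW8 Ewing's sarcoma cells were treated with 0.5–1 μM compound or DMSO for 8 h, in 10% FBS at 60–80% confluence. Whole-cell RIPA lysates were analyzed by SDS-PAGE and PVDF Western blot, with primary antibody 1:1,000, HRP secondary 1:10000 and ECL detection. Blots were probed for P-STAT3, total STAT3, phosphorylated ERK1/2 and cleaved caspase 3.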
# [8] = biological target: Signal transducer and activator of transcription 3 (Homo sapiens) (UniProt P40763); assay: Inhibition of IL6-induced STAT3 Y705 phosphorylation in human DAOY cells at 1 to 5 uM incubated for 2 hrs prior to IL6 induction measured after 30 mins by Western blot analysis; type: cell-based
# Procedure, shortened: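 DAOY medulloblastoma cells were allowed to adhere, then serum-starved overnight. They were left untreated or pretreated with 1–5 μM compound or DMSO for 2 h, then stimulated with IL-6. Cells were harvested 30 min after stimulation. P-STAT3 (Tyr705) and STAT3 were detected by Western blot from RIPA lysates, with ECL detection.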
# SJRH30 [9] = assay: Effect on total STAT3 expression in human Rh30 cells at 0.25 to 1 uM after 16 hrs by Western blot analysis; type: functional, cell-based; procedure, shortened: as §3
# [10] = biological target: Mitogen-activated protein kinase; ERK1/ERK2 (Homo sapiens) (UniProt P27361+P28482); assay: Inhibition of ERK1/2 phosphorylation in human EW8 cells at 0.5 to 1 uM after 8 hrs by Western blot analysis; type: cell-based; procedure, shortened: as §5
# Chain of Mitogen-activated protein kinase; ERK1/ERK2 (Homo sapiens) (P27361 whole entry, looked up): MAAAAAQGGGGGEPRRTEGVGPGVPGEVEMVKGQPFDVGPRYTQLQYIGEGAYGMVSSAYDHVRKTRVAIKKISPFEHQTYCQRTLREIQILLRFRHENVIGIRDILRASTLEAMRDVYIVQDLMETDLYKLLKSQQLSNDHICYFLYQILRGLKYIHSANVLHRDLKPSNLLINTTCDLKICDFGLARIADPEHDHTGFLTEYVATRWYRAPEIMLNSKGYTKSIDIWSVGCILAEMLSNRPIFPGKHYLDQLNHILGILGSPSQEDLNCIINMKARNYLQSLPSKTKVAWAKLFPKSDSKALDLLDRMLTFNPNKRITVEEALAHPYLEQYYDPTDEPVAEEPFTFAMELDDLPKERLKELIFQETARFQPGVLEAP
# Chain of Mitogen-activated protein kinase; ERK1/ERK2 (Homo sapiens) (P28482 whole entry, looked up): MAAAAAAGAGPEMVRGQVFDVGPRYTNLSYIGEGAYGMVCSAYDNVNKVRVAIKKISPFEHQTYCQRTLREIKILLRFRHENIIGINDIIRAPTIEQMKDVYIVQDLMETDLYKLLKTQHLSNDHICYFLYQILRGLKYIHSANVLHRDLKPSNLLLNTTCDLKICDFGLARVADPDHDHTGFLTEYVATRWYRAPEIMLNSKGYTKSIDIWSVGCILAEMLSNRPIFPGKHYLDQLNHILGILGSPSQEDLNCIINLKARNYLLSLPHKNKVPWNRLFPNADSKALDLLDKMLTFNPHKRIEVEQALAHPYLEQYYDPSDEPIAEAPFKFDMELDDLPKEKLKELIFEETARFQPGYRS
# MDA-MB-231 [11] = assay: Antitumor activity against human MDA-MB-231 cells xenografted in Harlan athymic nude mouse assessed as decrease in tumor size at 5 mg/kg, ip measured for 21 days; type: functional, organism-based; set-up: dose 5 mg/kg; procedure, shortened: as §4
# [12] = biological target: Signal transducer and activator of transcription 3 (Homo sapiens) (UniProt P40763); assay: Inhibition of constitutive STAT3 Y705 phosphorylation in human EW8 cells assessed as appearance of cleaved caspase 3 at 0.5 to 1 uM after 8 hrs by Western blot analysis; type: cell-based; procedure, shortened: as §5
# [13] = biological target: T1, Signal transducer and activator of transcription 1-alpha/beta (Homo sapiens) (UniProt P42224); assay: Inhibition of IFN-gamma-induced STAT1 Y701 phosphorylation in human DAOY cells at 1 to 5 uM incubated for 2 hrs prior to IFN-gamma induction measured after 30 mins by Western blot analysis; type: cell-based
# T1 sequence (whole entry): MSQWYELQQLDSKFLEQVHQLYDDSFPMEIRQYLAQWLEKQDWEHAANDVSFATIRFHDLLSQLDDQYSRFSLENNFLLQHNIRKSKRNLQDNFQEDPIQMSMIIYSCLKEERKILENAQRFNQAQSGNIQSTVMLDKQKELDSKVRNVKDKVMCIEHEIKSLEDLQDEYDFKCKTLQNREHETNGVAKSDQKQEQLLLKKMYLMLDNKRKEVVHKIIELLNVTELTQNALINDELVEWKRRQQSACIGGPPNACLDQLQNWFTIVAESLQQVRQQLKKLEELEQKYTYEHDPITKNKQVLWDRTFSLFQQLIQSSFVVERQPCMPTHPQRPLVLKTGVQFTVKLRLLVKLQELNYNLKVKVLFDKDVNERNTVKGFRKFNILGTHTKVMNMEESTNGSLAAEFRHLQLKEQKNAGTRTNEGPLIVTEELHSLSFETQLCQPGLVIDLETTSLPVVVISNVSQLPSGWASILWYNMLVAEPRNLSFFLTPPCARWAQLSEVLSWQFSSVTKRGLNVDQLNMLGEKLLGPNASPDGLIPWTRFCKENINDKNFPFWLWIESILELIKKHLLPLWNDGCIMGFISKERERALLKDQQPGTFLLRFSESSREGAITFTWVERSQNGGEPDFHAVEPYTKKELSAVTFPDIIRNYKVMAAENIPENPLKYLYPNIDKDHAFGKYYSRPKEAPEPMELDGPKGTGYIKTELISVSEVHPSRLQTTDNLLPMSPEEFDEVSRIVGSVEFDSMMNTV
# Procedure, shortened: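 DAOY cells were serum-starved overnight and left untreated or treated with 1–5 μM compound or DMSO for 2 h. They were then stimulated with IFN-γ at 50 ng/mL and harvested 30 min later. STAT1 phosphorylation was analyzed by Western blot from RIPA lysates, with ECL detection.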
# EW8 = assay: Effect on total STAT3 expression in human EW8 cells at 0.5 to 1 uM after 8 hrs by Western blot analysis; type: functional, cell-based; procedure, shortened: as §5
# [14] = biological target: Signal transducer and activator of transcription 3 (Homo sapiens) (UniProt P40763); assay: Inhibition of IL6-induced STAT3 Y705 phosphorylation in human MCF7 cells at 0.25 to 1 uM incubated for 5 hrs prior to IL6 induction measured after 30 mins by Western blot analysis; type: cell-based; procedure, shortened: as §2
# MDA-MB-231 [15] = assay: Cytotoxicity against human MDA-MB-231 cells assessed as cell viability after 72 hrs by MTT assay; type: functional, cell-based; details: MDA-MB-231, 72 h
# SK-BR-3 = assay: Cytotoxicity against human SKBR3 cells assessed as cell viability after 72 hrs by MTT assay; type: functional, cell-based; details: SK-BR-3, 72 h
# [16] = Cytotoxicity against human U373 cells assessed as cell viability after 72 hrs by MTT assay; type: functional, cell-based, U-373MG ATCC; details: U373 MG
# PANC-1 = assay: Cytotoxicity against human PANC1 cells assessed as cell viability after 72 hrs by MTT assay; type: functional, cell-based; details: PANC-1, 72 h
# [17] = Cytotoxicity against human U87 cells assessed as cell viability after 72 hrs by MTT assay; type: functional, cell-based, U-87MG ATCC; details: U-87 MG
structure (smiles),measurement,setting,value
O=C1C(Nc2ccc([N+](=O)[O-])cc2Cl)=CC2=NS(=O)(=O)c3cccc1c32,IC50,[1],1.14 µM
same,IC50,[2],2.56 µM
same,inhibition,[3],Active
same,IC50,U2OS,1.39 µM
same,Activity,SJRH30 [4],inactive
same,inhibition,[5],Dose-dependent effect
NS(=O)(=O)c1cccc2c1C(=O)C=C(Nc1cccnc1)C2=O,TGI,MDA-MB-231 [6],Active
same,inhibition,[7],Dose-dependent effect
same,IC50,[1],0.55 µM
same,inhibition,[8],Active
same,Activity,SJRH30 [9],inactive
same,inhibition,[10],inactive
same,IC50,[2],1.39 µM
same,Activity,MDA-MB-231 [11],Active
same,IC50,U2OS,0.5 µM
same,inhibition,[12],Active
same,inhibition,[13],inactive
same,Activity,EW8,inactive
same,inhibition,[14],Active
same,inhibition,[5],Dose-dependent effect
O=C1C(Nc2ccc3ccccc3c2)=CC2=NS(=O)(=O)c3cccc1c32,IC50,U2OS,2.5 µM
NS(=O)(=O)c1cccc2c1C(=O)C=C(Nc1ccccc1)C2=O,IC50,U2OS,> 5 µM
NS(=O)(=O)c1cccc2c1C(=O)c1cccc(O)c1C2=O,IC50,MDA-MB-231 [15],0.16 µM
same,IC50,SK-BR-3,0.16 µM
same,IC50,[16],0.16 µM
same,IC50,PANC-1,0.16 µM
same,IC50,[17],0.16 µM
O=C1C(Nc2ccccc2)=CC2=NS(=O)(=O)c3cccc1c32,IC50,U2OS,5 µM

# — ChEMBL document CHEMBL2380221, “Discovery of novel STAT3 small molecule inhibitors via in silico site-directed fragment-based drug design” (J Med Chem, 2013)
